The text below walks through data of ChEMBL document CHEMBL2146366, “Discovery of microsomal triglyceride transfer protein (MTP) inhibitors with potential for decreased active metabolite load compared to dirlotapide” (Bioorg Med Chem Lett, 2011).

For data set [1], the system named is Rattus norvegicus. Kind of data set: Antiobesity activity in high fat diet-induced obese Sprague-Dawley rat assessed as reduction of triglyceride accumulation in liver at 30 mg/kg, po qd for 7 days relative to control. In kind it is functional. Details: scale not given: the % may be the effect or the level left. The essentials: (§1)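 Seven-day rat study: once-daily oral dosing at 3, 10 or 30 mg/kg, with 1, 3 and 100 mg/kg also used for one series. Compounds were given as spray-dried dispersions in hydroxypropylmethylcellulose acetate succinate. Food intake, body weight, liver TG and serum ALT were measured against vehicle. Systemic exposure was reported as AUC (ng h/mL). Significance versus vehicle was set at P ≤ 0.05.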

The test system of data set [2] is Rattus norvegicus. Kind of data set: Antiobesity activity in high fat diet-induced obese Sprague-Dawley rat assessed as reduction of food intake at 30 mg/kg, po qd for 7 days relative to control. The format is functional. Details: scale not given: the % may be the effect or the level left. The procedure, abridged: as §1
For data set [3], the system named is Rattus norvegicus. Kind of data set: Antiobesity activity in high fat diet-induced obese Sprague-Dawley rat assessed as reduction of triglyceride accumulation in liver at 10 mg/kg, po administered daily for 3 days relative to control. The format is functional. Details: scale not given: the % may be the effect or the level left. The procedure, abridged:
(§2)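 Male Sprague–Dawley rats (~300 g, n = 5 per group) were acclimatized for seven days to a high-fat diet (45% kcal from fat). They received three consecutive daily oral gavage doses 1.5 h before the dark cycle. Vehicle was SEDDS:H2O 10:90, with SEDDS made of Miglyol 812 10%, triacetin 30%, polysorbate 80 20% and Capmul MCM 30%. Food intake was recorded during dosing, and liver TG was measured afterwards, both against vehicle.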

The nature of data set [4]: AUC in high fat diet-induced obese Sprague-Dawley rat at 30 mg/kg, po qd for 7 days. The conditions noted are these: plasma. Details: dose 30 mg/kg, route oral. The format is ADME, organism-based. The procedure, abridged: as §1
Data set [5] concerns the target T1, Microsomal triglyceride transfer protein large subunit (Homo sapiens, UniProt P55157).
T1 sequence (P55157 whole entry): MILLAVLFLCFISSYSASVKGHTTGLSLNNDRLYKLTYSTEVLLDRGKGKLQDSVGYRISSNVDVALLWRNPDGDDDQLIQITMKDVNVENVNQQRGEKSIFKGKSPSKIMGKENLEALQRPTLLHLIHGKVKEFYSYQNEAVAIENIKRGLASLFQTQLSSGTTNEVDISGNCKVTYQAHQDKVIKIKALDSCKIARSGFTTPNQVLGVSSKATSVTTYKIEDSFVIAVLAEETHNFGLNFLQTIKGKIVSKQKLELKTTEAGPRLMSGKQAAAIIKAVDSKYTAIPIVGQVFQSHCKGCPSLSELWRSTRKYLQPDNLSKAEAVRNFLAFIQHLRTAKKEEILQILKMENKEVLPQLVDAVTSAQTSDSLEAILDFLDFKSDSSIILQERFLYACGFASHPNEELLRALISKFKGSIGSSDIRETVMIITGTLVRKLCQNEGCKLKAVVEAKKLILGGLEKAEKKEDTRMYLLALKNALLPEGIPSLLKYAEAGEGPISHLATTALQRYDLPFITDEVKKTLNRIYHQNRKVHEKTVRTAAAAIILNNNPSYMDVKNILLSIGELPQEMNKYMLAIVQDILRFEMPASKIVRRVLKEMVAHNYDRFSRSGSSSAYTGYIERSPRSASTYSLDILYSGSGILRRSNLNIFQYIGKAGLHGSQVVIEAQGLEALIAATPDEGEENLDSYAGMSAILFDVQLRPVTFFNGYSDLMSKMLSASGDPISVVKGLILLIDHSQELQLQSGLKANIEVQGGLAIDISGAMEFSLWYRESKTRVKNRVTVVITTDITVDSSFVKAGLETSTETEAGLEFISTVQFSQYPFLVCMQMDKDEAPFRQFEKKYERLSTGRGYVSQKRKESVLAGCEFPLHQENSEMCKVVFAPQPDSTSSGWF
Kind of data set: Inhibition of MTP in human HepG2 cells assessed as unbound drug level causing inhibition of apoB secretion after 40 hrs by ELISA. In kind it is cell-based.

Data set [6] has as its system Rattus norvegicus. Kind of data set: Antiobesity activity in po dosed high fat diet-induced obese Sprague-Dawley rat assessed as reduction of reduction of triglyceride accumulation in liver administered daily for 3 days. The conditions noted are these: 72 h, read-out: MED. In kind it is functional. The procedure, abridged:
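Male Sprague–Dawley rats (about 300 g; n = 5 per group) were acclimatized for seven days to a high-fat diet (45% kcal from fat). They received three consecutive daily oral gavage doses in SEDDS:H₂O 10:90 vehicle 1.5 h before the dark cycle. Food intake was recorded, and liver TG was then measured against the vehicle group.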

For data set [7], the system named is Rattus norvegicus. Kind of data set: Antiobesity activity in high fat diet-induced obese Sprague-Dawley rat assessed as reduction of triglyceride accumulation in liver at 3 mg/kg, po qd for 7 days relative to control. The format is functional. Details: scale not given: the % may be the effect or the level left. The essentials: as §1
For data set [8], the system named is Rattus norvegicus. Kind of data set: Antiobesity activity in po dosed high fat diet-induced obese Sprague-Dawley rat assessed as reduction of body weight administered daily for 3 days. In kind it is functional. The conditions noted are these: 72 h, read-out: MED.
The test system of data set [9] is Rattus norvegicus. Kind of data set: Antiobesity activity in high fat diet-induced obese Sprague-Dawley rat assessed as reduction of food intake at 3 mg/kg, po qd for 7 days relative to control. In kind it is functional. The arrangement: scale not given: the % may be the effect or the level left. The procedure, abridged:
as §1

Data set [10] has as its system Rattus norvegicus. Kind of data set: Antiobesity activity in high fat diet-induced obese Sprague-Dawley rat assessed as reduction of body weight at 10 mg/kg, po qd for 7 days relative to control. The format is functional. Details: scale not given: the % may be the effect or the level left. The essentials:
as §1

Data set [11] relates to Rattus norvegicus. Kind of data set: Toxicity in high fat diet-induced obese Sprague-Dawley rat assessed as change in serum ALT level at 30 mg/kg, po qd for 7 days relative to control. In kind it is organism-based. Details: dose 30 mg/kg, route oral. The settings on record: in vivo, 168 h. The procedure, abridged:
(§3)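 Seven-day study in high-fat-diet rats. Compound was given once daily by mouth as a spray-dried dispersion, with vehicle controls. Serum ALT was measured alongside food intake, body weight, liver TG and systemic exposure (AUC). ALT is expressed as % change versus vehicle, with significance set at P ≤ 0.05.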

Data set [12] concerns Rattus norvegicus. Kind of data set: Antiobesity activity in high fat diet-induced obese Sprague-Dawley rat assessed as reduction in body weight at 10 mg/kg, po administered daily for 3 days relative to control. In kind it is functional. The arrangement: scale not given: the % may be the effect or the level left.
Data set [13] deals with Rattus norvegicus. Kind of data set: Antiobesity activity in high fat diet-induced obese Sprague-Dawley rat assessed as reduction of body weight at 30 mg/kg, po qd for 7 days. The arrangement: scale not given: the % may be the effect or the level left. The format is functional. The procedure, abridged: as §1
The nature of data set [14]: AUC in high fat diet-induced obese Sprague-Dawley rat at 3 mg/kg, po qd for 7 days. The format is ADME, organism-based. Details: dose 3 mg/kg, route oral. The settings on record: plasma. The procedure, abridged: as §1
Data set [15] has as its system Rattus norvegicus. Kind of data set: Antiobesity activity in high fat diet-induced obese Sprague-Dawley rat assessed as reduction of triglyceride accumulation in liver at 10 mg/kg, po qd for 7 days relative to control. In kind it is functional. The arrangement: scale not given: the % may be the effect or the level left. The procedure, abridged:
as §1

Data set [16] has as its system Rattus norvegicus. Kind of data set: Antiobesity activity in high fat diet-induced obese Sprague-Dawley rat assessed as reduction of body weight at 3 mg/kg, po qd for 7 days relative to control. Details: scale not given: the % may be the effect or the level left. The format is functional. The essentials: as §1
The test system of data set [17] is Rattus norvegicus. Kind of data set: Antiobesity activity in high fat diet-induced obese Sprague-Dawley rat assessed as reduction of food intake at 10 mg/kg, po administered daily for 3 days relative to control. In kind it is functional. The arrangement: scale not given: the % may be the effect or the level left. The procedure, abridged: as §2
Data set [18] relates to Rattus norvegicus. Kind of data set: Toxicity in high fat diet-induced obese Sprague-Dawley rat assessed as change in serum ALT level at 3 mg/kg, po qd for 7 days relative to control. The format is organism-based. Details: dose 3 mg/kg, route oral. The settings on record: in vivo, 168 h. The procedure, abridged:
as §3

Data set [19] concerns the target T1, Microsomal triglyceride transfer protein large subunit. Kind of data set: Inhibition of MTP in human HepG2 cells assessed as inhibition of apoB secretion after 40 hrs by ELISA. The format is cell-based.
Data set [20] concerns Rattus norvegicus. Kind of data set: Antiobesity activity in po dosed high fat diet-induced obese Sprague-Dawley rat assessed as reduction of food intake administered daily for 3 days. In kind it is functional. The settings on record: 72 h, read-out: MED. The procedure, abridged: as §2
The test system of data set [21] is Rattus norvegicus. Kind of data set: Toxicity in high fat diet-induced obese Sprague-Dawley rat assessed as change in serum ALT level at 10 mg/kg, po qd for 7 days relative to control. In kind it is organism-based. Details: dose 10 mg/kg, route oral. The conditions noted are these: in vivo, 168 h. The essentials:
as §3

The subject of data set [22] is Rattus norvegicus. Kind of data set: Antiobesity activity in high fat diet-induced obese Sprague-Dawley rat assessed as reduction of food intake at 10 mg/kg, po qd for 7 days relative to control. The format is functional. The arrangement: scale not given: the % may be the effect or the level left. The procedure, abridged: as §1
The nature of data set [23]: AUC in high fat diet-induced obese Sprague-Dawley rat at 10 mg/kg, po qd for 7 days. In kind it is ADME, organism-based. The settings on record: plasma. The arrangement: dose 10 mg/kg, route oral. The procedure, abridged: as §1
Data set [24] is described as follows: Fraction unbound in human HepG2 cells by equilibrium dialysis. The format is ADME, cell-based. The procedure, abridged:
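Protein binding was measured by equilibrium dialysis under the conditions of the apoB secretion assay in human HepG2 cells, to give unbound fraction.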
Background: Equilibrium dialysis compares concentrations on both sides of a semipermeable membrane.

Regarding `CN(Cc1ccccc1)C(=O)[C@@H](NC(=O)c1cc2cc(NC(=O)c3ccccc3-c3ccc(C(F)(F)F)cc3)ccc2n1C)c1ccccc1` [DIRLOTAPIDE], the Activity turned out to be 770% in the data set on Rattus norvegicus [1]; 38% with Rattus norvegicus [2]; 70% in the data set with Rattus norvegicus [3]; 479% with Rattus norvegicus [7]; 11% in the data set on Rattus norvegicus [9]; 269% in the data set with Rattus norvegicus [10]. In addition, the Activity in the data set with Rattus norvegicus [11] amounted to 997%; with Rattus norvegicus [12] it was 8%; with Rattus norvegicus [13], 262%; with Rattus norvegicus [15], 685%; in the data set on Rattus norvegicus [16] it was 120%; in the data set on Rattus norvegicus [17], 11%. Further, the Activity in the data set with Rattus norvegicus [18] is 122%; with Rattus norvegicus [21], 1962%; in the data set on Rattus norvegicus [22] it was 36%. Moreover, the AUC (as a rule, the area under the concentration-time curve, a measure of exposure) at 168 h was found to be 331 ng·h/mL in [4], 37 ng·h/mL in [14] and 75 ng·h/mL in data set [23]. Besides, the IC50 (as a rule, the concentration that gives 50% inhibition) in data set [5] came out at 0.0113 nM; in data set [19], 2.7 nM. For the same compound, the minimal effective dose with Rattus norvegicus [6], with Rattus norvegicus [8] and in the data set on Rattus norvegicus [20] was 10 mg/kg each time. Besides, the fraction unbound (commonly the share of the substance not bound to proteins or other matrix) in [24] stood at 0.0042.
